By AC50 is commonly meant the midpoint of the concentration-response curve, whichever way the signal moves.

Active and inactive are the calls of the source.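 How the source made its calls: active means viability drop with AC50 at most twice the sample's highest valid dose; inconclusive means flat curve with moderate loss, or a poor fit; inactive means the rest.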

System in one experiment: not listed separately
Put plainly: viability of MITF-independent A375 cells – cell-based, CellTiter-Glo luminescence, dry powder, set 5, counter-screen for MITF inhibitor project, dose response (AID 624368). Conditions: A375 viability, CellTiter-Glo ATP luminescence, 24 h; at 35 µM (top of the series). In short, it runs like this: (§1)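 Detection: ATP luminescence, CellTiter-Glo. System: MITF-independent A375 melanoma cells. Amount: 3000 cells per well. Times: 24 h compound exposure, 37 °C.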
A general note: ATP-based viability assays read luminescence as a measure of living cells.
As to `O=C1C(NS(=O)(=O)c2ccccc2)=C(N2CCOCC2)C(=O)c2ccccc21`, the activity change, negative = cytotoxicity is -1.41% (inactive). As to `NC1=C(c2ccc(OC(F)(F)F)cc2)C(=O)c2ccccc2C1=O`, the activity change, negative = cytotoxicity was -3.65% (inactive). With `CCN1CCN(C2=C(NS(=O)(=O)c3ccc(Br)cc3)C(=O)c3ccccc3C2=O)CC1`, the activity change, negative = cytotoxicity is 8.86% (inactive).

As for `O=C1C(Nc2ccccc2)=C(NS(=O)(=O)c2ccccc2[N+](=O)[O-])C(=O)c2ccccc21`, the activity change, negative = cytotoxicity is -2.72% (inactive). The same measure, in the same setting: for `O=C1C(NS(=O)(=O)c2ccccc2)=C(N2CCCCC2)C(=O)c2ccccc21` the value was 0.773% (inactive); for `O=C1C=C(NS(=O)(=O)c2ccc(Br)cc2)C(=O)c2ccccc21`, 2.29% (inactive); for `CNC1=CC(=O)c2ccccc2C1=O`, 3.5% (inactive). The same measure, in the same setting: in the case of `NC1=C(NS(=O)(=O)c2ccc(Br)s2)C(=O)c2ccccc2C1=O` it was 3.75% (inactive).

For a further experiment, the system named is A375 viability, CellTiter-Glo ATP luminescence, 24 h. The description is as above.
Details: not given
An outline of the steps:
as §1
With `O=C1C(NS(=O)(=O)c2ccccc2)=C(c2ccccc2)C(=O)c2ccccc21`, the AC50 is > 70 µM (inactive).

As for `CN1CCN(C2=C(NC(=O)c3ccc(Br)cc3)C(=O)c3ccccc3C2=O)CC1`, the AC50 was 32.2 µM.

For the compound `O=C(NC1=C(N2CCCCC2)C(=O)c2ccccc2C1=O)c1ccc(Br)cc1`, the AC50 was > 70 µM (inactive). Take `O=C1C(NS(=O)(=O)c2ccc(Br)s2)=C(N2CCCCC2)C(=O)c2ccccc21`: the AC50 is > 70 µM (inactive). Regarding `NC1=C(NS(=O)(=O)c2cccs2)C(=O)c2ccccc2C1=O`, the AC50 was > 70 µM (inactive). Regarding `CC1CCN(CC(CS(=O)(=O)c2ccc([N+](=O)[O-])cc2)N2CCC(C)CC2)CC1` (configuration not stated), the AC50 was > 70 µM (inactive). Same read-out and setting: in the case of `O=C1C(Nc2ccccc2)=C(N2CCOCC2)C(=O)c2ccccc21` it was > 70 µM (inactive). As for `COC1=C(Nc2ccccc2)C(=O)c2ccccc2C1=O`, the AC50 was > 70 µM (inactive). On to `CC(=O)N(C)C1=C(N2CCN(C)CC2)C(=O)c2ccccc2C1=O`, for which the AC50 is 24.3 µM. Turning to `Cc1nc2ccccc2n1/N=C/c1ccc([N+](=O)[O-])s1`, the AC50 is > 70 µM (inactive). For `COC1=C(NS(=O)(=O)c2ccccc2)C(=O)c2ccccc2C1=O`, the AC50 is > 70 µM (inactive). As to `COC1=C(NS(=O)(=O)c2ccc(Br)cc2)C(=O)c2ccccc2C1=O`, the AC50 is > 70 µM (inactive). Regarding `O=C1C(NS(=O)(=O)c2ccc(Br)s2)=C(N2CCSCC2)C(=O)c2ccccc21`, the AC50 is > 70 µM (inactive). `O=C1C(Nc2ccccc2)=C(N2CCSCC2)C(=O)c2ccccc21`: the AC50 is > 70 µM (inactive).

On to `COC1=C(NS(=O)(=O)c2cccs2)C(=O)c2ccccc2C1=O`, for which the AC50 is > 70 µM (inactive). Same read-out and setting: for `C=CCNC1=C(Cl)C(=O)c2ccccc2C1=O` the value was > 70 µM (inactive). Consider `NC1=C(NS(=O)(=O)c2ccc(Br)cc2)C(=O)c2ccccc2C1=O`, for which the AC50 was > 70 µM (inactive). For `C[C@@H](NC1=C(Nc2ccccc2)C(=O)c2ccccc2C1=O)c1ccccc1`, the AC50 was > 70 µM (inactive). Same read-out and setting: for `O=C1C(NS(=O)(=O)c2cccs2)=C(c2ccccc2)C(=O)c2ccccc21` the value was > 70 µM (inactive); for `O=C1C=C(NS(=O)(=O)c2ccccc2)C(=O)c2ccccc21`, > 70 µM (inactive); for `C=CCNC1=C(N(C)C(C)=O)C(=O)c2ccccc2C1=O`, 23 µM. `Cc1ccc(C(=O)NC2=C(c3ccccc3)C(=O)c3ccccc3C2=O)o1`: the half-maximal activity concentration (AC50) is 32 µM.

Consider `CCN1CCN(C2=C(NS(=O)(=O)c3ccc(Br)s3)C(=O)c3ccccc3C2=O)CC1`, for which the AC50 is > 70 µM (inactive). For `O=C(NC1=C(N2CCOCC2)C(=O)c2ccccc2C1=O)c1ccc(Br)cc1`, the AC50 was > 70 µM (inactive). Turning to `O=C(CNc1cccc2ccccc12)N/N=C/c1ccc([N+](=O)[O-])o1`, the AC50 was > 70 µM (inactive).

As to `CCN(CC)CCCNC1=C(Nc2ccccc2)C(=O)c2ccccc2C1=O`, the AC50 is > 70 µM (inactive). As to `NC1=CC(=O)c2ccccc2C1=O`, the AC50 is > 70 µM (inactive). `O=C1C=C(Nc2ccccc2)C(=O)c2ccccc21`: the AC50 was > 70 µM (inactive). For `O=C(NC1=C(c2ccccc2)C(=O)c2ccccc2C1=O)c1ccco1`, the concentration at half-maximal activity (AC50) is 29.1 µM.

With `O=C1C(NS(=O)(=O)c2cccs2)=C(N2CCCCC2)C(=O)c2ccccc21`, the AC50 was > 70 µM (inactive). As for `CN1CCN(C2=C(Nc3ccccc3)C(=O)c3ccccc3C2=O)CC1`, the AC50 is > 70 µM (inactive). The same measure, in the same setting: in the case of `NC1=C(c2ccccc2)C(=O)c2ccccc2C1=O` it was > 70 µM (inactive). The same measure, in the same setting: for `CCN(CC)CCNC1=C(Nc2ccccc2)C(=O)c2ccccc2C1=O` the value was > 70 µM (inactive). `CCN1CCN(C2=C(NC(=O)c3ccc(Br)cc3)C(=O)c3ccccc3C2=O)CC1`: the half-maximal activity concentration (AC50) was 28 µM. Regarding `CN1CCN(C2=C(NS(=O)(=O)c3ccc(Br)s3)C(=O)c3ccccc3C2=O)CC1`, the AC50 is > 70 µM (inactive). For the compound `C=CCNC1=C(Nc2ccccc2)C(=O)c2ccccc2C1=O`, the AC50 is > 70 µM (inactive). With `O=C1C(NS(=O)(=O)c2ccc(Br)s2)=C(N2CCOCC2)C(=O)c2ccccc21`, the AC50 was > 70 µM (inactive).

For `NC1=C(NC(=O)c2ccccc2)C(=O)c2ccccc2C1=O`, the AC50 was > 70 µM (inactive). On the same count and under the same terms, for `COc1ccc(S(=O)(=O)N(C(C)=O)c2ccc(OC(C)=O)c3ccccc23)cc1[N+](=O)[O-]` the value was > 70 µM (inactive).

As to `O=C1C(Nc2ccccc2)=C(N2CCCCC2)C(=O)c2ccccc21`, the AC50 is > 70 µM (inactive).

In the case of `O=C1C(Nc2ccccc2)=C(c2ccccc2)C(=O)c2ccccc21`, the AC50 is > 70 µM (inactive). On to `NC1=C(NS(=O)(=O)c2ccccc2)C(=O)c2ccccc2C1=O`, for which the AC50 is > 70 µM (inactive).

Consider `O=C(NC1=C(N2CCSCC2)C(=O)c2ccccc2C1=O)c1ccc(Br)cc1`, for which the AC50 is > 70 µM (inactive).

Consider `O=C1C=C(NS(=O)(=O)c2cccs2)C(=O)c2ccccc21`, for which the AC50 is > 70 µM (inactive).

For the origin of these results see PubChem BioAssay AID624368 (Broad Institute, 2012).
